Measured values from paper PMC3390238 (Science Translational Medicine, 2012).
Like-named read-outs stand apart in the source and are kept apart here. Positions of bridges follow the written chain, without caps; N, C: chain ends. Non-standard residues stand in square brackets, D forms with d. Residues, ends and D or L forms follow the SMILES beside them. hArg = N=C(N)NCCCC[C@H](N)C(=O)O; Mpa = O=C(O)CCS

How the values were obtained:
[1] = tested on: platelet adhesion/aggregation to collagen; test: Platelet adhesion/aggregation to collagen; type: cell-based, human
αIIbβ3 [2] = molecular target: T1, αIIbβ3 (Homo sapiens, UniProt P05106+P08514); test: Platelet adhesion to immobilized fibrinogen screening assay; type: cell-based; details: for inhibition of platelet adhesion to fibrinogen: mean ± SD, five experiments
αIIbβ3 [3] = molecular target: T1, αIIbβ3; test: ADP-induced platelet aggregation of platelet-rich plasma; type: cell-based
mouse platelets = test: ADP-induced mouse platelet aggregation; type: cell-based
rat platelets = test: ADP-induced rat platelet aggregation; type: cell-based
αVβ3 = αVβ3 (Homo sapiens, UniProt P05106+P06756); test: αVβ3-mediated HEK293 cell adhesion to vitronectin; type: cell-based
αIIbβ3 [4] = molecular target: T1, αIIbβ3; test: αIIbβ3-mediated HEK293 cell adhesion to fibrinogen; type: cell-based; details: 100 μM; n = 4
[5] = molecular target: αIIbβ3 ligand-induced binding sites (Homo sapiens, UniProt P05106+P08514); test: Induction of ligand-induced binding site; type: cell-based; details: for PMI-1 binding to platelets, % of amount bound in the presence of eptifibatide: αIIb LIBS mAb PMI-1, untreated 46 ± 5%; for PMI-1 binding to platelets, % of amount bound in the presence of eptifibatide / LIBS1 binding to platelets, % of amount bound in the presence of eptifibatide: eptifibatide = 100%; for AP5 binding to platelets, % of amount bound in the presence of eptifibatide: β3 LIBS mAb AP5, eptifibatide 10 μM = 100%, untreated 7 ± 3%; for LIBS1 binding to platelets, % of amount bound in the presence of eptifibatide: β3 LIBS mAb LIBS1, after 30 min, untreated 22 ± 3%
How it was run: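 Flow-based binding of LIBS mAbs to platelets: AP5 (β3 PSI domain), LIBS1 (β3 distal leg) and PMI-1 (αIIb). Net normalized fluorescence was expressed relative to platelets treated with eptifibatide, set as 100%. For AP5 the reference was eptifibatide 10 µM, 30 min at 22°C. Replicates: n=5 for AP5, n=4 for PMI-1.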

normal human platelets = test: Recruitment of αIIbβ3-dependent patient IgG to drug-pretreated platelets; type: cell-based; details: for recruitment of patient IgG to platelets: all 5 tirofiban samples and 13 of 15 eptifibatide samples
How it was run: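 Normal platelets were pretreated with test compound, then exposed to sera from patients with tirofiban- (5) or eptifibatide-induced (15) thrombocytopenia. Platelet-bound patient IgG was read as median MFI. Signals were compared with untreated control platelets and with eptifibatide-treated platelets.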

purified αIIbβ3 = purified αIIbβ3 (Homo sapiens, UniProt P05106+P08514); test: Negative stain EM of αIIbβ3 nanodiscs
αIIbβ3 headpiece [6] = molecular target: T2, αIIbβ3 headpiece (Homo sapiens, UniProt P05106+P08514); test: Gel filtration of soluble αIIbβ3 headpiece; details: for reduction in αIIbβ3 headpiece elution volume: Superdex 200
Target sequence in this assay (P08514 32-652 limits assumed): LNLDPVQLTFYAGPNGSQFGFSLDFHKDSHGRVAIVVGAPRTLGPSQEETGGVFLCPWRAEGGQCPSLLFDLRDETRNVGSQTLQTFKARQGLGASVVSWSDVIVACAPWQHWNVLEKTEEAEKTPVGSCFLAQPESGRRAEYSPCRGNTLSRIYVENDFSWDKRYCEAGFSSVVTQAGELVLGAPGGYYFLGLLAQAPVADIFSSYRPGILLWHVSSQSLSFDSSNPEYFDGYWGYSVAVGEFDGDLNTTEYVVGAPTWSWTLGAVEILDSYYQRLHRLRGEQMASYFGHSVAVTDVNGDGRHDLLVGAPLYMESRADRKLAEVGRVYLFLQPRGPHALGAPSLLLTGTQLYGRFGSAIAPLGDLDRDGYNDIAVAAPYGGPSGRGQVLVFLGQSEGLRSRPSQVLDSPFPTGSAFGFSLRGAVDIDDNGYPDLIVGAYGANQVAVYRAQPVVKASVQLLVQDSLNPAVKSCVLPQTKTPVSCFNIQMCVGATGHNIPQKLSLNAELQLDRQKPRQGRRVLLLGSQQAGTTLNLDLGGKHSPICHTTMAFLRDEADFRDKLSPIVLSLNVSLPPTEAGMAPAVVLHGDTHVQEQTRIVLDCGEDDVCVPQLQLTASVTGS
Target sequence in this assay (P05106 27-498 limits assumed): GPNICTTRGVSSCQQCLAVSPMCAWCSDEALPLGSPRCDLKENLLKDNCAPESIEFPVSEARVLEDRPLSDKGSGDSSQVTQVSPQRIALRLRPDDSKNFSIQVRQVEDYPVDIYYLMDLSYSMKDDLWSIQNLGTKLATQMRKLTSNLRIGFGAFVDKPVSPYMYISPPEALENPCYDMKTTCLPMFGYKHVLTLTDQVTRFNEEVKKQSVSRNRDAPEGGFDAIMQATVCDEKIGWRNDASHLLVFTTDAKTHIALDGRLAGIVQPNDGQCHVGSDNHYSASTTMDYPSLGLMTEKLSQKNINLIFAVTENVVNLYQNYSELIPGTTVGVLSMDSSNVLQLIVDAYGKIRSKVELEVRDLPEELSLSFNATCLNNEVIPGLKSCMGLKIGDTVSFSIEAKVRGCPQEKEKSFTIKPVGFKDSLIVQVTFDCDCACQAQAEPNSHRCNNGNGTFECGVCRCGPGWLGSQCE

αIIbβ3 headpiece [7] = molecular target: T2, αIIbβ3 headpiece; test: Dynamic light scattering of soluble αIIbβ3 headpiece
Target sequence in this assay (P08514 32-652 limits assumed): as the sequence (P08514 32-652 limits assumed) above
Target sequence in this assay (P05106 27-498 limits assumed): as the sequence (P05106 27-498 limits assumed) above

platelet αIIbβ3 = platelet αIIbβ3 (Homo sapiens, UniProt P05106+P08514); test: Priming assay: induction of fluorescent fibrinogen binding to platelets; type: cell-based; details: for incremental fibrinogen binding: one experiment
recombinant human αIIbβ3 = type: cell-based; details: going from 1 to 50 mM Mg2+
How it was run: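 CHO-K cells stably expressing human αIIbβ3 were preincubated ±test compound for 30 min at each Mg²⁺ level (1 to 50 mM) plus 1 mM Ca²⁺. They were then exposed to PAC-1 (5 µg/ml) with activating mAb PT25-2 (5 µg/ml) for 30 min at 25°C, stained with PE anti-mouse IgM on ice for 30 min, and analysed by flow cytometry. Read-out was % MFI with vs without drug (n=3); IC50 was compared across Mg²⁺ levels.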

αIIbβ3 [8] = molecular target: T1, αIIbβ3; test: Platelet adhesion to fibrinogen at different Mg2+ concentrations; type: cell-based; details: for IC50: IC50, platelet adhesion to fibrinogen, 1 mM Ca2+, mean ± SD, three experiments
αIIbβ3 [9] = molecular target: T1, αIIbβ3; test: Platelet aggregation induced by thrombin receptor–activating peptide; type: cell-based; details: 20 mM vs 1 mM Mg2+
αIIbβ3 [10] = details: 25.6 mg/kg; cited from earlier work
hαIIb/mβ3 = hαIIb/mβ3 (UniProt O54890+P08514); test: Aggregation of platelets from a mouse expressing human αIIb and mouse β3; type: cell-based
[11] = pKa by titration in water; type: physicochemical
αIIbβ3 headpiece [12] = molecular target: T2, αIIbβ3 headpiece; test: X-ray crystallography of RUC-2–αIIbβ3 headpiece complex; details: determined by x-ray crystallography, PDB code 3T3M
[13] = 100 μM, first reactive eptifibatide-patient serum
[14] = read-out: inhibition of platelet adhesion to fibrinogen

T1 sequence (P08514 32-887 limits assumed): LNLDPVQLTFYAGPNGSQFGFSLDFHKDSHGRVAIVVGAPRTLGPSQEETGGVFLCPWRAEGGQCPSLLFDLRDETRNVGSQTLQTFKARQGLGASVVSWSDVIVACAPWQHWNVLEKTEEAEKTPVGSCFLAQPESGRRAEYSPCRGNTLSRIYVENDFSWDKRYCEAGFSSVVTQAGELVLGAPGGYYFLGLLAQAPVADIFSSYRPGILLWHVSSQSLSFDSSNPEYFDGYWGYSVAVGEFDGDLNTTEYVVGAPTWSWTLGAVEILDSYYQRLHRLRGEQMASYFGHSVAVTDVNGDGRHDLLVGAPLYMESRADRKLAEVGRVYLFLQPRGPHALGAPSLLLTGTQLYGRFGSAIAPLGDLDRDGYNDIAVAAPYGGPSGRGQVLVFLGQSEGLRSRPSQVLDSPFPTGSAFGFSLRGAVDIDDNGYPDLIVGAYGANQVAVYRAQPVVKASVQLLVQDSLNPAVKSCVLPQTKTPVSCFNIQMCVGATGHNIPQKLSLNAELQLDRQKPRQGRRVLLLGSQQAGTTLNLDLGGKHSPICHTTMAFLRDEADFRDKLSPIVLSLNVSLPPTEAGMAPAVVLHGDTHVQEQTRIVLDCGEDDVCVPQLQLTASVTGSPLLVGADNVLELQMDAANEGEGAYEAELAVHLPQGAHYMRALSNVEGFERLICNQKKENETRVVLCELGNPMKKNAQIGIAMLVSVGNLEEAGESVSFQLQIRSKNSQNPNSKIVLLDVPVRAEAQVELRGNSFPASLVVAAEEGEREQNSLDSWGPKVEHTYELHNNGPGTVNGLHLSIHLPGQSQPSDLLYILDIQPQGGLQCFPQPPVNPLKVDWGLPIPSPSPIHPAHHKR
T1 sequence (P08514 891-1039 partner limits assumed): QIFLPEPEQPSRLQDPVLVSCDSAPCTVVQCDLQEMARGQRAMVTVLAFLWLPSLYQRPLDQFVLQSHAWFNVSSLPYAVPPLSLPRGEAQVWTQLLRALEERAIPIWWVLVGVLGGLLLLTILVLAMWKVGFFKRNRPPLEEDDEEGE
T1 sequence (P05106 27-788): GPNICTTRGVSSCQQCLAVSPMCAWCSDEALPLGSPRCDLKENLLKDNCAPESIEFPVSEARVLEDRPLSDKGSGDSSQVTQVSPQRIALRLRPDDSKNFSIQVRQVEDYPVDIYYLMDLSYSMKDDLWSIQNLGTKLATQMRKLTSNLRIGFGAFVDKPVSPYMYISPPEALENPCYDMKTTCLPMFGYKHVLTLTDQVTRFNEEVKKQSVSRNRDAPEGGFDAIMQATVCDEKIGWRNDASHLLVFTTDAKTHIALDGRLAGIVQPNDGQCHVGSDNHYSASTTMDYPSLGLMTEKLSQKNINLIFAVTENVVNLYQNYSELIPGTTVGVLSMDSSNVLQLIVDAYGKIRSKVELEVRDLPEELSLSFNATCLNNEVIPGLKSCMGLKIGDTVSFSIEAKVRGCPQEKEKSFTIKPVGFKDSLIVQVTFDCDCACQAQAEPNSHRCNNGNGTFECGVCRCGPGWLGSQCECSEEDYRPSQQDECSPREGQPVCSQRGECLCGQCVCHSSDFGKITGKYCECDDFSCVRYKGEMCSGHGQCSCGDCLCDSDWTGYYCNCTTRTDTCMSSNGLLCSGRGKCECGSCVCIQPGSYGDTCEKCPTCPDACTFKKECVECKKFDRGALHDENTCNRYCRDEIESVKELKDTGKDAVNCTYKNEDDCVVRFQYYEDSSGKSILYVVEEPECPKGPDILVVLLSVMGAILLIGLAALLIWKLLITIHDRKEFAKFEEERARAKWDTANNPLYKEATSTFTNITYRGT
Sequence of platelet αIIbβ3 (P08514 32-887 limits assumed): as the sequence (P08514 32-887 limits assumed) above
Sequence of platelet αIIbβ3 (P08514 891-1039 partner limits assumed): as the sequence (P08514 891-1039 partner limits assumed) above
Sequence of platelet αIIbβ3 (P05106 27-788): as the sequence (P05106 27-788) above

In the case of 10E5: anti-αIIbβ3 (αIIbβ3-specific) mAb, the “inhibition of platelet adhesion/aggregation to collagen” value ([1]; mAb, concentration not given) is reported as ~ 30%.
With `CCc1nn2c(=O)cc(N3CCNCC3)nc2s1` [RUC-1, reference compound] the “inhibition of platelet adhesion to fibrinogen” value (αIIbβ3 [2]; 10 μM) was 22 ± 8%, the “inhibition of platelet adhesion to fibrinogen” value (αIIbβ3 [2]; 30 μM) was 38 ± 10% and the “inhibition of platelet adhesion to fibrinogen” value (αIIbβ3 [2]; 100 μM) was 70 ± 15%. The “inhibition of human platelet aggregation” value (αIIbβ3 [3]; 100 μM) was “nearly completely inhibited”, the IC50 (αIIbβ3 [3]; read-out: IC50, ADP-induced platelet aggregation, citrated PRP, ADP 5 μM, initial slope) was 9700 ± 1000 nM and the “inhibition of mouse platelet aggregation induced by ADP” value (mouse platelets; 100 μM) was “did not inhibit”. For the same molecule, the “inhibition of rat platelet aggregation induced by ADP” value (rat platelets; 100 μM) was “did not inhibit”, the “inhibition of adhesion of HEK293 cells expressing αVβ3 to vitronectin” value (αVβ3; 100 μM, n = 4) was 5 ± 7% and the “inhibition of adhesion of HEK293 cells expressing αIIbβ3 to fibrinogen” value (αIIbβ3 [4]) was 55 ± 5%. The “PMI-1 binding to platelets, % of amount bound in the presence of eptifibatide” value [5] was 73 ± 9%, the “AP5 binding to platelets, % of amount bound in the presence of eptifibatide” value [5] was 10 ± 4% and the “LIBS1 binding to platelets, % of amount bound in the presence of eptifibatide” value [5] was 18 ± 2%. For the same molecule, the “recruitment of patient IgG to platelets” value (normal human platelets; 100 μM) was “Neither RUC-1 nor RUC-2 induced recruitment of patient IgG”, the “MFI increase as % of value with eptifibatide-treated platelets” value (normal human platelets; [13]) was 13% and the “median MFI relative to control platelets” value (normal human platelets; [13]) was 6.8 times. For the same molecule, the “recognition of pretreated platelets by patient serum” value (normal human platelets; 100 μM, second reactive eptifibatide-patient serum) was “but not RUC-1”, the “shift of NIL value distribution of αIIbβ3 nanodiscs” value (purified αIIbβ3; up to 100 μM, P = 0.23) was “neither RUC-1 at concentrations up to 100 μM nor RUC-2 at concentrations up to 10 μM produced a significant shift” and the “increase in Stokes radius, gel filtration” value (“increase … gel filtration” below) (αIIbβ3 headpiece [6]; 500 μM (near-saturating)) was “little or no increases”. The “reduction in αIIbβ3 headpiece elution volume” value (αIIbβ3 headpiece [6]; 500 μM (near-saturating)) was 0.03 mL, the “increase in Stokes radius, DLS” value (αIIbβ3 headpiece [7]; 500 μM (near-saturating)) was 0.08 nm and the incremental fibrinogen binding (platelet αIIbβ3; 100 μM) was 2%. For the same molecule, the “increase of IC50 for PAC-1 binding” value (recombinant human αIIbβ3) was ~ 6%, the “increase in IC50 at higher Mg2+ concentrations, platelet adhesion to fibrinogen” value (αIIbβ3 [8]; compared with RUC-2) was “Neither RUC-1 nor tirofiban showed a comparable increase in IC50” and the “inhibitory effect on SFLLRN-induced platelet aggregation” value (αIIbβ3 [9]; 100 μM) was “much less evident”. The “antithrombotic effects in murine models in large and small blood vessels” value (αIIbβ3 [10]) was “has antithrombotic effects”.
For `NCC(=O)Nc1cccc(-c2nn3c(=O)cc(N4CCNCC4)nc3s2)c1` [RUC-2, 2-amino-N-(3-(5-oxo-7-(piperazin-1-yl)-5H-[1,3,4]thiadiazolo[3,2-a]pyrimidin-2-yl)phenyl)acetamide], the “αIIbβ3-dependent platelet adhesion to fibrinogen in a screening assay” value (αIIbβ3 [2]) was “RUC-2 inhibited αIIbβ3-dependent platelet adhesion to fibrinogen in a screening assay and αIIbβ3-dependent platelet aggregation. It was found to bind to the target via x-ray crystallography (PDB code 3T3M)”, the inhibition at 10 µM (αIIbβ3 [2]; [14]) was 66 ± 10% and the inhibition at 30 µM (αIIbβ3 [2]; [14]) was 80 ± 13%. The inhibition at 100 µM (αIIbβ3 [2]; [14]) was 83 ± 7%, the IC50 (αIIbβ3 [3]) was 220 nM and the αIIbβ3-dependent platelet aggregation (αIIbβ3 [3]) was “RUC-2 inhibited αIIbβ3-dependent platelet adhesion to fibrinogen in a screening assay and αIIbβ3-dependent platelet aggregation. It was found to bind to the target via x-ray crystallography (PDB code 3T3M)”. The “inhibition of human platelet aggregation” value (αIIbβ3 [3]; 1 μM) was “nearly completely inhibited”, the “inhibition of mouse platelet aggregation induced by ADP” value (mouse platelets; 1 μM) was “did not inhibit” and the “inhibition of rat platelet aggregation induced by ADP” value (rat platelets; 1 μM) was “did not inhibit”. The “inhibition of aggregation of hαIIb/mβ3 mouse platelets” value (hαIIb/mβ3) was “essentially completely inhibited”, the “inhibition of platelet adhesion/aggregation to collagen” value ([1]; 1 to 100 μM) was ~ 30% and the “further inhibition of adhesion/aggregation to collagen” value ([1]; RUC-2 combined with anti-αIIbβ3 antibody 10E5) was “did not further inhibit”. The “platelet adhesion to collagen, microscopic analysis” value ([1]; decreased recruitment of additional platelets to adherent platelets) was “did not decrease platelet adhesion to collagen”, the “effect on αVβ3-mediated cell adhesion to vitronectin” value (αVβ3) was “RUC-2 had minimal effect on αVβ3-mediated cell adhesion to vitronectin” and the “PMI-1 binding to platelets, % of amount bound in the presence of eptifibatide” value [5] was 82 ± 13%. For the same molecule, the “AP5 binding to platelets, % of amount bound in the presence of eptifibatide” value [5] was 18 ± 5%, the “LIBS1 binding to platelets, % of amount bound in the presence of eptifibatide” value [5] was 21 ± 3% and the “recruitment of patient IgG to platelets” value (normal human platelets; 3.9 μM) was “Neither RUC-1 nor RUC-2 induced recruitment of patient IgG”. The “MFI increase as % of value with eptifibatide-treated platelets” value (normal human platelets; 3.9 μM, first reactive eptifibatide-patient serum) was 8%, the “increase … gel filtration” value (αIIbβ3 headpiece [6]; 100 μM (near-saturating)) was “little or no increases” and the “reduction in αIIbβ3 headpiece elution volume” value (αIIbβ3 headpiece [6]; 100 μM (near-saturating)) was 0.07 mL. For the same molecule, the “increase in Stokes radius, DLS” value (αIIbβ3 headpiece [7]; 100 μM (near-saturating)) was 0.16 nm, the incremental fibrinogen binding (platelet αIIbβ3; 1 μM) was “did not produce any incremental binding” and the “fibrinogen binding to platelets (priming)” value (platelet αIIbβ3; 5 μM) was “did not increase the fibrinogen binding”. For the same molecule, the “reduction in affinity (PAC-1 binding)” value (recombinant human αIIbβ3) was ~75%, the “increase of IC50 for PAC-1 binding” value (recombinant human αIIbβ3; 1 mM Ca2+, activating mAb PT25-2) was ~ 3.9 fold and the IC50 (αIIbβ3 [8]; 1 mM Mg2+) was 290 ± 100 nM. For the same molecule, the IC50 (αIIbβ3 [8]; 20 mM Mg2+) was 910 ± 210 nM, the IC50 (αIIbβ3 [8]; 50 mM Mg2+) was 1300 ± 350 nM and the “decrease in affinity, platelet adhesion to fibrinogen” value (αIIbβ3 [8]; going from 1 to 50 mM Mg2+) was ~ 80%. For the same molecule, the “increase in IC50, platelet adhesion to fibrinogen” value (αIIbβ3 [8]; going from 1 to 50 mM Mg2+) was ~ 4.5 fold, the “inhibitory effect on SFLLRN-induced platelet aggregation” value (αIIbβ3 [9]; 1 μM) was “clearly attenuated” and the pKa ([11]; pKa 1 (primary amine)) was 6.41. For the same molecule, the pKa ([11]; pKa 2 (piperazine nitrogen)) was 8.08 and the mechanism of inhibition (αIIbβ3 headpiece [12]) was “Orthosteric inhibition at the RGD binding domain as determined by x-ray crystallography”.
With `N=C(N)NCCCC[C@@H]1NC(=O)CCSSC[C@@H](C(N)=O)NC(=O)[C@@H]2CCCN2C(=O)[C@H](Cc2c[nH]c3ccccc23)NC(=O)[C@H](CC(=O)O)NC(=O)CNC1=O` [eptifibatide] ([Mpa][hArg]GDWPC-NH2; disulfide 1-7 (inferred)) the “shift of NIL value distribution of αIIbβ3 nanodiscs” value (purified αIIbβ3; dose-dependent, P < 0.001) was “shifted the distribution in a dose-dependent manner” and the incremental fibrinogen binding (platelet αIIbβ3; 1 μM) was 34%.
With `CCCCS(=O)(=O)N[C@@H](Cc1ccc(OCCCCC2CCNCC2)cc1)C(=O)O` [tirofiban] the inhibition at 10 µM (αIIbβ3 [2]; [14]) was 87 ± 9%, the “recruitment of patient IgG” value (normal human platelets; the two eptifibatide-treated patient samples reactive with RUC compounds) was “able to recruit patient IgG” and the “increase … gel filtration” value (αIIbβ3 headpiece [6]; 56 μM (near-saturating)) was 0.4 nm. For the same molecule, the “reduction in αIIbβ3 headpiece elution volume” value (αIIbβ3 headpiece [6]; 56 μM (near-saturating)) was 0.38 mL, the “increase in Stokes radius, DLS” value (αIIbβ3 headpiece [7]; 56 μM (near-saturating)) was 0.45 nm and the incremental fibrinogen binding (platelet αIIbβ3; 0.5 μM) was 17%. The “change of IC50 for PAC-1 binding” value (recombinant human αIIbβ3) was “completely unchanged”.
Work on RGDS yielded an incremental fibrinogen binding (platelet αIIbβ3; 100 μM) of 36%.
